Assay results reported in ChEMBL document CHEMBL4138225, “Development of novel anti-filarial agents using carbamo(dithioperoxo)thioate derivatives” (Eur J Med Chem, 2018).
In brackets after ≈: the same amount, converted by molar mass. Activity calls are given as the source filed them. The calls are words filed in the database; no cut-off is given here.

Key:
Setaria cervi [1] = test: Antifilarial activity against Setaria cervi microfilariae after 24 hrs by MTT assay; type: functional
Summary of the method: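 Bovine S. cervi microfilariae incubated with compounds (DMSO-dissolved) in RPMI-1640 + 10% FBS, 5% CO2, 24 h. Worms washed in PBS; ~1×10^3 suspended in 0.3 ml MTT 0.25 mg/ml, 37 °C 2 h in dark. Formazan dissolved in DMSO, absorbance at 595 nm. Percent inhibition computed; LC50 fitted; ≥4 repeats, mean ± SE.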

Setaria cervi [2] = test: Antifilarial activity against Setaria cervi microfilariae assessed as reduction in worm movement measured every 6 hrs up to 24 hrs by microscopy; type: functional, organism-based
Summary of the method: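 About 1×10^5 S. cervi mf per well in RPMI-1640 with 10% FBS at 5% CO2, given a dose series. Motility checked by microscope every 6 h up to 24 h and scored 4 (highly motile) down to 0 (dead). IC50 and MIC calculated from scores; three experiments in triplicate, mean ± SE.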

Setaria cervi [3] = test: Antifilarial activity against Setaria cervi adult after 24 hrs by MTT assay; type: functional, organism-based
Summary of the method: (§1)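 S. cervi mf or adults cultured in RPMI-1640 with 10% FBS, 5% CO2, 24 h with compounds dissolved in DMSO. Worms washed in PBS, ~1×10^3 put in 0.25 mg/ml MTT for 2 h at 37 °C in the dark. Formazan dissolved in DMSO, A595. Percent inhibition computed, LC50 fitted; at least four repeats, mean ± SE.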

Setaria cervi [4] = test: Antifilarial activity against Setaria cervi oocytes after 24 hrs by MTT assay; type: functional, organism-based
Setaria cervi [5] = test: Antifilarial activity against Setaria cervi microfilariae after 3 hrs by trypan blue exclusion assay; type: functional, organism-based
Summary of the method: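 After treatment, the culture was mixed and 100 μL holding parasites moved into fresh medium and put back in the CO2 incubator. Viability read by trypan blue staining, dead worms blue. Viability % = live / total microfilariae.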

Setaria cervi [6] = test: Antifilarial activity against Setaria cervi adult after 3 hrs by trypan blue exclusion assay; type: functional, organism-based
WI-38 = test: Cytotoxicity against human WI38 cells after 24 hrs by MTT assay; type: cell-based; settings: WI-38, 24 h
Summary of the method: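 WI-38 normal human lung fibroblasts, 2.0×10^4 per well, grown 24 h, then treated 24 h at 0–50 µg/mL. MTT 0.5 mg/mL added in phenol red-free RPMI with 5% FBS, 4 h at 37 °C, 5% CO2. Formazan dissolved in DMSO, A570.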

[7] = Selectivity ratio of IC50 for human WI38 cells to IC50 for Setaria cervi microfilariae; type: toxicity; settings: read-out: Ratio IC50
Setaria cervi [8] = test: Induction of reactive oxygen species generation in Setaria cervi microfilariae at 1 to 10 uM by NBT assay; type: functional, organism-based
Summary of the method: (§2)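 Treated mf or adults pelleted at 7500 rpm, washed in PBS (50 mM, pH 7.0), then incubated in 2% NBT for 2 h at 37 °C. Washed in PBS and methanol, formazan dissolved in 2M KOH/DMSO for 10–15 min at room temperature, absorbance read at 620 nm.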

Setaria cervi [9] = test: Induction of chromatin condensation in Setaria cervi microfilariae by Hoechst 33342 staining-based […] microscopic analysis; type: functional, organism-based
Summary of the method: (§3)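 Treated mf washed in PBS (pH 7.2), fixed in paraformaldehyde and stained 5 min with 1 mg/mL Hoechst 33342. Mounted on poly-L-lysine slides and imaged by fluorescence microscopy at […].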

Setaria cervi [10] = test: Antifilarial activity against Setaria cervi microfilaria forms after 24 hrs by MTT assay; type: functional, organism-based; summary of the method: as §1
Setaria cervi [11] = test: Antifilarial activity against Setaria cervi microfilariae after 3 hrs
Setaria cervi [12] = test: Induction of reactive oxygen species generation in Setaria cervi adult form at 1 to 10 uM by NBT assay; type: functional, organism-based; summary of the method: as §2
Setaria cervi [13] = test: Induction of chromatin condensation in Setaria cervi microfilariae at 5 ug/ml after 3 hrs by Hoechst 33342 staining-based […] microscopic analysis; type: functional, organism-based; summary of the method: as §3
Setaria cervi [14] = test: Induction of apoptosis in Setaria cervi microfilariae at 1 to 5 ug/ml by acridine orange/ethidium bromide staining-based fluorescence microscopic analysis; type: functional, organism-based
Summary of the method: (§4)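 Treated mf or oocytes stained with AO and EtBr mixed 1:1 (from […] stocks in 0.1 M PBS). Viewed under fluorescence microscope on glass slides; orange EtBr signal marks lost membrane integrity.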

Setaria cervi [15] = test: Induction of apoptosis in Setaria cervi oocytes at 1 to 5 ug/ml by acridine orange/ethidium bromide staining-based fluorescence microscopic analysis; type: functional, organism-based; summary of the method: as §4
Setaria cervi [16] = test: Induction of apoptosis in Setaria cervi microfilaria assessed as viable cells at 50 ug/ml after 6 hrs by Annexin V-FITC/propidium iodide staining-based flow cytometric analysis (reference value: 97.66%); type: functional
Setaria cervi [17] = test: Induction of apoptosis in Setaria cervi microfilaria assessed as early apoptotic cells at 50 ug/ml after 6 hrs by Annexin V-FITC/propidium iodide staining-based flow cytometric analysis (reference value: 2.11%); type: functional
Setaria cervi [18] = test: Induction of apoptosis in Setaria cervi microfilaria assessed as late apoptotic cells at 50 ug/ml after 6 hrs by Annexin V-FITC/propidium iodide staining-based flow cytometric analysis (reference value: 0.21%); type: functional
Setaria cervi [19] = test: Induction of apoptosis in Setaria cervi microfilaria assessed as necrotic cells at 50 ug/ml after 6 hrs by Annexin V-FITC/propidium iodide staining-based flow cytometric analysis (reference value: 0.02%); type: functional
Setaria cervi [20] = test: Induction of apoptosis in Setaria cervi oocytes assessed as viable cells at 50 ug/ml after 6 hrs by Annexin V-FITC/propidium iodide staining-based flow cytometric analysis (reference value: 90.03%); type: functional
Setaria cervi [21] = test: Induction of apoptosis in Setaria cervi oocytes assessed as early apoptotic cells at 50 ug/ml after 6 hrs by Annexin V-FITC/propidium iodide staining-based flow cytometric analysis (reference value: 8.19%); type: functional
Setaria cervi [22] = test: Induction of apoptosis in Setaria cervi oocytes assessed as late apoptotic cells at 50 ug/ml after 6 hrs by Annexin V-FITC/propidium iodide staining-based flow cytometric analysis (reference value: 0.64%); type: functional
Setaria cervi [23] = test: Induction of apoptosis in Setaria cervi oocytes assessed as necrotic cells at 50 ug/ml after 6 hrs by Annexin V-FITC/propidium iodide staining-based flow cytometric analysis (reference value: 1.14%); type: functional
Setaria cervi [24] = test: Induction of apoptosis in Setaria cervi oocytes at 1 to 10 ug/ml after 6 hrs by Annexin V-FITC/propidium iodide staining-based fluorescence microscopic analysis; type: functional, organism-based
Summary of the method: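 Oocytes taken from gravid S. cervi females, cultured in RPMI-1640 with FBS and treated at 1 and 10 μg/mL. Washed, suspended in PBS (50 mM, pH 7.2), spun at 7500 rpm for 5 min, stained with Annexin V-FITC/PI. Imaged by inverted fluorescence microscope.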

Setaria cervi [25] = test: Induction of apoptosis in Setaria cervi adult form assessed as increase in EGL1 protein levels after 24 hrs by Western blot analysis; type: functional, organism-based
Summary of the method: (§5)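 Adult worms treated 24 h at 10, 50 and 100 μg/mL. Protein measured by Lowry; 100 μg run on 12.5% SDS-PAGE and blotted to PVDF. Blocked in 10% skim milk, anti-EGL-1, CED-3 or CED-9 overnight at 4 °C, then alkaline phosphatase secondary for 6 h. BCIP/NBT detection, GAPDH loading control, band densitometry.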

Setaria cervi [26] = test: Induction of apoptosis in Setaria cervi adult form assessed as increase in CED3 protein levels after 24 hrs by Western blot analysis; type: functional, organism-based; summary of the method: as §5
Setaria cervi [27] = test: Induction of apoptosis in Setaria cervi adult form assessed as decrease in CED9 protein levels after 24 hrs by Western blot analysis; type: functional, organism-based; summary of the method: as §5

## S=C(SSc1ccccn1)N1CCc2ccccc2C1
Setaria cervi [1]
  LC50: 99.2 µg/mL (≈ 311 µM)
Setaria cervi [2]
  IC50: 24.8 µg/mL (≈ 77.8 µM)
  MIC: 8.26 µg/mL (≈ 25.9 µM)

## S=C(SSc1cccc2ccccc12)N1CCC(Cc2ccccc2)CC1
Setaria cervi [1]
  LC50: 243 µg/mL (≈ 593 µM)
Setaria cervi [2]
  IC50: 60.7 µg/mL (≈ 148 µM)
  MIC: 20.2 µg/mL (≈ 49.4 µM)

## S=C(SSc1ncccn1)N1CCCCC1
Setaria cervi [1]
  Activity: Dose-dependent effect
  LC50: 5.1 µg/mL (≈ 18.8 µM)
Setaria cervi [3]
  Activity: Dose-dependent effect
Setaria cervi [4]
  Activity: Active
Setaria cervi [5]
  Activity: Dose-dependent effect
Setaria cervi [6]
  Activity: Dose-dependent effect
WI-38
  IC50: 10.6 µg/mL (≈ 39.1 µM)
[7]
  selectivity ratio: 5
Setaria cervi [8]
  Activity: Active
Setaria cervi [9]
  Activity: Active
Setaria cervi [10]
  Activity: Active
Setaria cervi [2]
  IC50: 4.75 µg/mL (≈ 17.5 µM)
  MIC: 2.39 µg/mL (≈ 8.81 µM)
Setaria cervi [11]
  IC50: 4.75 µg/mL (≈ 17.5 µM)

## COc1ccc(SSC(=S)N2CCc3ccccc3C2)cc1
Setaria cervi [1]
  LC50: 126 µg/mL (≈ 361 µM)
Setaria cervi [2]
  IC50: 31.4 µg/mL (≈ 90.4 µM)
  MIC: 10.5 µg/mL (≈ 30.1 µM)

## S=C(SSc1cccc2ccccc12)N1CCCC1
Setaria cervi [1]
  LC50: 90.3 µg/mL (≈ 296 µM)
Setaria cervi [2]
  IC50: 22.6 µg/mL (≈ 73.9 µM)
  MIC: 7.52 µg/mL (≈ 24.6 µM)

## S=C(SSc1ccccn1)N1CCOCC1
Setaria cervi [1]
  LC50: 191 µg/mL (≈ 700 µM)
Setaria cervi [2]
  IC50: 47.7 µg/mL (≈ 175 µM)
  MIC: 15.9 µg/mL (≈ 58.3 µM)

## S=C(SSc1ccccn1)N1CCCCC1
Setaria cervi [1]
  LC50: 97.3 µg/mL (≈ 360 µM)
Setaria cervi [2]
  IC50: 24.3 µg/mL (≈ 89.9 µM)
  MIC: 8.69 µg/mL (≈ 32.1 µM)

## COc1ccc(SSC(=S)N2CCC(Cc3ccccc3)CC2)cc1
Setaria cervi [1]
  LC50: 248 µg/mL (≈ 638 µM)
Setaria cervi [2]
  IC50: 62.1 µg/mL (≈ 159 µM)
  MIC: 20.7 µg/mL (≈ 53.1 µM)

## Cc1ccc(SSC(=S)N2CCCCC2)cc1
Setaria cervi [1]
  Activity: Dose-dependent effect
  LC50: 3.89 µg/mL (≈ 13.7 µM)
Setaria cervi [3]
  Activity: Dose-dependent effect
Setaria cervi [4]
  Activity: Active
Setaria cervi [5]
  Activity: Dose-dependent effect
Setaria cervi [6]
  Activity: Dose-dependent effect
WI-38
  IC50: 19.8 µg/mL (≈ 70 µM)
[7]
  selectivity ratio: 25
Setaria cervi [12]
  Activity: Active
Setaria cervi [8]
  Activity: Active
Setaria cervi [13]
  Activity: Active
Setaria cervi [14]
  Activity: Dose-dependent effect
Setaria cervi [15]
  Activity: Dose-dependent effect
Setaria cervi [16]
  Activity: 68.55%
Setaria cervi [17]
  Activity: 15.6%
Setaria cervi [18]
  Activity: 15.82%
Setaria cervi [19]
  Activity: 0.01%
Setaria cervi [20]
  Activity: 70.84%
Setaria cervi [21]
  Activity: 13.3%
Setaria cervi [22]
  Activity: 11.3%
Setaria cervi [23]
  Activity: 4.47%
Setaria cervi [24]
  Activity: Dose-dependent effect
Setaria cervi [25]
  Activity: Dose-dependent effect
Setaria cervi [26]
  Activity: Dose-dependent effect
Setaria cervi [27]
  Activity: Dose-dependent effect
Setaria cervi [10]
  Activity: Active
Setaria cervi [2]
  IC50: 0.708 µg/mL (≈ 2.5 µM)
  MIC: 0.358 µg/mL (≈ 1.26 µM)
Setaria cervi [11]
  IC50: 0.708 µg/mL (≈ 2.5 µM)

## S=C(SSc1ccccn1)N1CCC(Cc2ccccc2)CC1
Setaria cervi [1]
  LC50: 237 µg/mL (≈ 656 µM)
Setaria cervi [2]
  IC50: 59.1 µg/mL (≈ 164 µM)
  MIC: 19.7 µg/mL (≈ 54.7 µM)

## S=C(SSc1cccc2ccccc12)N1CCc2ccccc2C1
Setaria cervi [1]
  LC50: 131 µg/mL (≈ 356 µM)
Setaria cervi [2]
  IC50: 32.7 µg/mL (≈ 89 µM)
  MIC: 10.9 µg/mL (≈ 29.7 µM)

## COc1ccc(SSC(=S)N2CCCCC2)cc1
Setaria cervi [1]
  Activity: Dose-dependent effect
  LC50: 6.94 µg/mL (≈ 23.2 µM)
Setaria cervi [3]
  Activity: Dose-dependent effect
Setaria cervi [4]
  Activity: Active
Setaria cervi [5]
  Activity: Dose-dependent effect
Setaria cervi [6]
  Activity: Dose-dependent effect
Setaria cervi [9]
  Activity: Active
Setaria cervi [10]
  Activity: Active
Setaria cervi [2]
  IC50: 4.61 µg/mL (≈ 15.4 µM)
  MIC: 2.3 µg/mL (≈ 7.68 µM)
Setaria cervi [11]
  IC50: 4.61 µg/mL (≈ 15.4 µM)
